# Results from PubChem BioAssay.
# Calls of active or inactive are those of the source.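 Rule for the calls, unless noted: active = potentiation averaged over duplicate wells exceeding buffer-only control mean by more than 3 SD; inactive = the rest.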
# Test system: not listed separately
# Experiment: nonspecific flux increase, KCNQ1-free cells – parental CHO cells, counter-screen for KCNQ1 potentiator project (AID 493006;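 active = duplicate-averaged activation above buffer control mean plus 5 SD of those controls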)
# Settings: parental CHO-K1 cells, FluxOR thallium flux, at 10 µM; active compounds read high
# Procedure, shortened: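 Assay system: Untransfected host CHO-K1 cells with FluxOR thallium dye | Probe or stimulus: Potassium/thallium depolarization pulse | Schedule: Overnight 37 °C plating, 90 min RT dye, 20 min compound | Detection: Kinetic thallium-flux fluorescence | Read-out: Max-minus-min fluorescence over baseline, percent of buffer-to-R-L3 span | Benchmarks: Low control buffer, high control R-L3 activator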
Structure (SMILES),activation,outcome
O=C(Nc1nnc(-c2ccc3c(c2)CCCC3)o1)c1ccc(Cl)cc1Cl,374% (active),
COc1ccc(-c2csc(N(CCCN(C)C)C(=O)c3ccccc3C)n2)cc1,,inactive
Cc1cccc(OCc2n[nH]c(=S)n2C2CCCCC2)c1,,inactive
Nc1nc(N)c2sc3nc4c(cc3c2n1)CCC4,,inactive
Cc1cc(C=NCCO)c(C)n1-c1cc(Cl)ccc1Cl,,inactive
Cc1cc(C(=O)CSc2nnc(N)s2)c(C)n1C1CC1,,inactive
O=C(COc1ccccc1Cl)NC(=S)N1CCc2ccccc21,,inactive
Cc1ccc2cccnc2c1NC(=S)NC(=O)c1ccccc1,,inactive
CCC1Oc2ccc(C)cc2N(CC(=O)N(Cc2ccc(C)o2)C2CC(C)(C)NC(C)(C)C2)C1=O (stereo unspecified),152% (active),
COc1ccccc1C(=O)NNC(=O)C(=O)NC(C)C,,inactive
COc1cccc(NC(=S)N/N=C2/CCCCc3ccccc32)c1,,inactive
O=C(NC(=S)Nc1cccnc1)c1cc2ccccc2o1,184% (active),
O=C1CCC/C(=N\NC(=O)c2ccc(COc3cccc4cccnc34)cc2)C1,,inactive
Cc1ccccc1NC(=S)NNC(=O)c1csc2c1CCC(C)C2 (stereo unspecified),174% (active),
CN1CCN(c2ccc(S(=O)(=O)N3CCCCC3)cc2NC(=O)COc2cccc(Cl)c2)CC1,,inactive
CCCC(=O)n1nc(-c2ccc(C)cc2)nc1NCc1ccco1,,inactive
COc1ccc(C(=O)CC(=O)C(=O)Nc2ccc(C)c(Cl)c2)cc1,138% (active),
O=C(NC(=S)Nc1ccc(N2CCCCC2)c(Cl)c1)c1cccs1,138% (active),
CCCn1c(SCC(=O)Nc2ccccc2C(=O)OC)nc2c1c(=O)n(C)c(=O)n2C,,inactive
COc1ccc(CCN(C)C(=O)CSc2nnc(-c3ccco3)o2)cc1OC,,inactive
Cc1c(-c2nc(-c3ccncc3)no2)cccc1[N+](=O)[O-],,inactive

# Target: Potassium voltage-gated channel subfamily KQT member 1 (Homo sapiens) (UniProt P51787)
# Experiment: enhancement of KCNQ1 channel thallium flux – FluxOR thallium flux, CHO cells, duplicates, confirmation (AID 493007);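 for outcome: cells depolarized by a potassium plus thallium sulfate stimulus after compound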
# Settings: KCNQ1 cell line, FluxOR thallium flux fluorescence, at 10 µM; active compounds read high, % of reference activator effect, buffer zero
# Procedure, shortened: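 Material: KCNQ1-expressing CHO cell line; Incubation: FluxOR dye loading 90 min, compound exposure 20 min, room temperature; Detection: FluxOR Tl+ flux fluorescence, 10 s baseline plus 110 s recording; Read-out: percent activation between buffer and R-L3 responses; Control set: buffer-only wells as 0% and R-L3 activator as 100%; Replication: duplicate wells per compound.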
# Sequence of Potassium voltage-gated channel subfamily KQT member 1 (Homo sapiens) (P51787 whole entry, looked up): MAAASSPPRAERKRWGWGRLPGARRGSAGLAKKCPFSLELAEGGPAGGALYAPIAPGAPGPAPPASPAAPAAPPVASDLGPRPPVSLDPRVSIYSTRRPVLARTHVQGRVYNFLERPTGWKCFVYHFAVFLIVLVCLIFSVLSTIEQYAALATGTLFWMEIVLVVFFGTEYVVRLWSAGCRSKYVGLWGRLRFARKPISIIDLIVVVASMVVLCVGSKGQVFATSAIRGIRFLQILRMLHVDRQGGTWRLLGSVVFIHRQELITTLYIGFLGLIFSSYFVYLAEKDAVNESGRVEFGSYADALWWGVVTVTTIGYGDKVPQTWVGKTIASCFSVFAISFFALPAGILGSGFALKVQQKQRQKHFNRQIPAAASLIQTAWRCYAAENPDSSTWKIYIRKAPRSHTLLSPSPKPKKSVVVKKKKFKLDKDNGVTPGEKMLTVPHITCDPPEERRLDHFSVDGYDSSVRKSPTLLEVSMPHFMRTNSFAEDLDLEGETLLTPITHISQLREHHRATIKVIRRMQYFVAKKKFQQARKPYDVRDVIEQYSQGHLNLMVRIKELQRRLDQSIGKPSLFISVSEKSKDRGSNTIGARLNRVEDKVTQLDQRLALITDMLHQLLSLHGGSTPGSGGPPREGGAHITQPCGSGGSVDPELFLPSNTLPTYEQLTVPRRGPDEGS
Structure (SMILES),outcome,potentiation
COC(=O)c1c(NC(=O)CC2SC(N)=NC2=O)sc2c1CCC(C)C2 (stereo unspecified),inactive,
Cc1ccc2cc(/C=N/NC(=O)CN3CCCCC3)c(Cl)nc2c1,inactive,
Cc1cc(/C=C2\C(=N)N3N=C(C(C)C)SC3=NC2=O)c(C)n1Cc1ccccc1,inactive,
CSCC(C)N1CCC(n2nccc2NC(=O)CCOc2ccccc2)CC1 (stereo unspecified),inactive,
CCOc1cccc2sc(NC(=O)c3ccc(Br)s3)nc12,inactive,
CNCC/C=C1/c2ccccc2CSc2ccccc21,inactive,
CCCc1cc(=O)[nH]c(SCC(=O)Nc2ccc(Br)cc2Br)n1,inactive,
O=C(NC(=S)Nc1cccc(Cl)c1)c1cncc(Br)c1,inactive,
CCC(C)NC(=O)Cn1c(-c2ccccc2)cc(C(C)=O)c1C (stereo unspecified),,22% (active)
COc1cccc(-c2nc(=S)c3c(o2)CCCC3)c1,inactive,
CN(C)CCCN(C(=O)CCOc1ccccc1)c1nc2c(F)cccc2s1,inactive,
CCc1ccc(NC(=O)C(=O)NNC(=O)c2cccc(OC)c2)cc1,,124% (active)
CCNc1nc(NCC)nc(C(=O)OCCO)n1,inactive,
COc1ccccc1C(=O)NNC(=O)C(=O)Nc1ccc(C)c(Cl)c1,,235% (active)
Cc1cc(Cl)ccc1OCC(=O)N/N=C1\CC2C=CCC12 (stereo unspecified),inactive,
Nc1ccc(C2(c3ccc(N)cc3)OC(=O)c3ccccc32)cc1,inactive,
O=C(NC(=S)N1CCN(Cc2ccc3c(c2)OCO3)CC1)c1ccc(Cl)cc1,,86% (active)
O=C1C(=O)N(CCCc2ccccc2)c2ccccc21,inactive,
Cc1ccc(NC(=O)Nc2ccc3c(c2)CCC3)cc1,inactive,
O=C(Nc1nnc(-c2ccc3c(c2)CCCC3)o1)c1ccc(Cl)cc1Cl,,176% (active)
COc1ccc(-c2csc(N(CCCN(C)C)C(=O)c3ccccc3C)n2)cc1,inactive,
Cc1cccc(OCc2n[nH]c(=S)n2C2CCCCC2)c1,inactive,
Nc1nc(N)c2sc3nc4c(cc3c2n1)CCC4,inactive,
Cc1cc(C=NCCO)c(C)n1-c1cc(Cl)ccc1Cl,inactive,
Cc1cc(C(=O)CSc2nnc(N)s2)c(C)n1C1CC1,inactive,
O=C(COc1ccccc1Cl)NC(=S)N1CCc2ccccc21,inactive,
Cc1ccc2cccnc2c1NC(=S)NC(=O)c1ccccc1,inactive,
CCC1Oc2ccc(C)cc2N(CC(=O)N(Cc2ccc(C)o2)C2CC(C)(C)NC(C)(C)C2)C1=O (stereo unspecified),,63.5% (active)
COc1ccccc1C(=O)NNC(=O)C(=O)NC(C)C,inactive,
COc1cccc(NC(=S)N/N=C2/CCCCc3ccccc32)c1,,26% (active)
